How the values were obtained:
Cynomolgus monkey [1] = experiment: Terminal half life in cynomolgus monkey at 1 mg/kg, iv; type: ADME, organism-based, Macaca fascicularis; set-up: dose 1 mg/kg, route intravenous; conditions: in vivo
How it was run: (§1)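 Single IV bolus, plasma sampled serially to 24 h post-dose, drug measured by LC-MS/MS, parameters by non-compartmental analysis. Rats and monkeys n = 3 per dose, dogs n = 3 at 1 mg/kg and n = 2 at 20 mg/kg. Nude mice n = 27 per dose level, n = 3 per time point. Mice received the HCl salt in 10% hydroxypropyl-β-cyclodextrin; rats, dogs and monkeys received the TFA salt in PBS.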

Rattus norvegicus [2] = experiment: Cmax in Sprague-Dawley rat at 1 mg/kg, iv; type: ADME, organism-based; set-up: dose 1 mg/kg, route intravenous; conditions: in vivo; how it was run: as §1
Rattus norvegicus [3] = experiment: Terminal half life in Sprague-Dawley rat at 20 mg/kg, iv; type: ADME, organism-based; set-up: dose 20 mg/kg, route intravenous; conditions: in vivo; how it was run: as §1
[4] = Volume of distribution at steady state in Beagle dog at 1 mg/kg, iv; type: ADME, organism-based, Canis lupus familiaris; set-up: dose 1 mg/kg, route intravenous; conditions: in vivo, read-out: Vdss
How it was run: (§2)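 Single IV bolus at 1 or 20 mg/kg of TFA salt in phosphate-buffered saline to male Sprague-Dawley rats (n = 3 per dose), Beagle dogs (n = 3 at 1 mg/kg, male; n = 2 at 20 mg/kg, male/female) and male cynomolgus monkeys (n = 3 per dose). Serial plasma to 24 h; LC-MS/MS; non-compartmental analysis.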

Mus musculus [5] = experiment: Toxicity in mouse xenografted with human MDA-MB-231 cells assessed as effect on body weight at 100 mg/kg, po after 28 days; type: organism-based; set-up: dose 100 mg/kg, route oral; conditions: in vivo, 672 h
How it was run: (§3)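 MDA-MB-231 cells (1.5 × 10^7, 1:1 Matrigel in PBS) implanted subcutaneously in right flank of female nude mice aged 6–8 weeks; ten per group, mean starting tumor 168 mm3. Oral gavage in PBS vehicle, 4.0 mL/kg, schedules including 10, 50 or 100 mg/kg weekly, 10 mg/kg daily or every third day. Body weights measured twice weekly.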

Mus musculus [6] = experiment: Cmax in mouse at 100 mg/kg, po; type: ADME, organism-based; set-up: dose 100 mg/kg, route oral; conditions: in vivo
How it was run: (§4)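 Female mice given the mono-TFA salt orally at 100 mg/kg as a solution in PBS.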

Cynomolgus monkey [7] = experiment: Volume of distribution at steady state in cynomolgus monkey at 1 mg/kg, iv; type: ADME, organism-based, Macaca fascicularis; set-up: dose 1 mg/kg, route intravenous; conditions: in vivo; how it was run: as §2
Canis familiaris [8] = experiment: Cmax in Beagle dog at 1 mg/kg, iv; type: ADME, organism-based, Canis lupus familiaris; set-up: dose 1 mg/kg, route intravenous; conditions: in vivo; how it was run: as §1
Canis familiaris [9] = experiment: AUC (0 to infinity) in Beagle dog at 1 mg/kg, iv; type: ADME, organism-based, Canis lupus familiaris, Plasma; set-up: time infinity, dose 1 mg/kg, route intravenous; conditions: in vivo; how it was run: as §1
Rattus norvegicus [10] = experiment: AUC (0 to infinity) in Sprague-Dawley rat at 20 mg/kg, iv; type: ADME, organism-based, Plasma; set-up: time infinity, dose 20 mg/kg, route intravenous; conditions: in vivo; how it was run: as §1
Cynomolgus monkey [11] = experiment: Cmax in cynomolgus monkey at 1 mg/kg, iv; type: ADME, organism-based, Macaca fascicularis; set-up: dose 1 mg/kg, route intravenous; conditions: in vivo; how it was run: as §1
Mus musculus [12] = experiment: Toxicity in po dosed mouse xenografted with human MDA-MB-231 cells assessed as effect on body weight measured on days 28; type: organism-based; conditions: in vivo; how it was run: as §3
Rattus norvegicus [13] = experiment: Terminal half life in Sprague-Dawley rat at 1 mg/kg, iv; type: ADME, organism-based; set-up: dose 1 mg/kg, route intravenous; conditions: in vivo; how it was run: as §1
MDA-MB-231 = experiment: Antitumor activity against human MDA-MB-231 cells xenografted in mouse assessed as reduction in tumor volume at 100 mg/kg, po administered once in week measured on day 21 relative to control; set-up: scale not given: the % may be the effect or the level left
Rattus norvegicus [14] = experiment: Volume of distribution at steady state in Sprague-Dawley rat at 1 mg/kg, iv; type: ADME, organism-based; set-up: dose 1 mg/kg, route intravenous; conditions: in vivo; how it was run: as §2
Cynomolgus monkey [15] = experiment: AUC (0 to infinity) in cynomolgus monkey at 20 mg/kg, iv; type: ADME, organism-based, Macaca fascicularis, Plasma; set-up: time infinity, dose 20 mg/kg, route intravenous; conditions: in vivo; how it was run: as §1
Rattus norvegicus [16] = experiment: AUC (0 to infinity) in Sprague-Dawley rat at 1 mg/kg, iv; type: ADME, organism-based, Plasma; set-up: time infinity, dose 1 mg/kg, route intravenous; conditions: in vivo; how it was run: as §1
Cynomolgus monkey [17] = experiment: Terminal half life in cynomolgus monkey at 20 mg/kg, iv; type: ADME, organism-based, Macaca fascicularis; set-up: dose 20 mg/kg, route intravenous; conditions: in vivo; how it was run: as §1
[18] = Cmax in Beagle dog at 20 mg/kg, iv; type: ADME, organism-based, Canis lupus familiaris; set-up: dose 20 mg/kg, route intravenous; conditions: in vivo; how it was run: as §1
Cynomolgus monkey [19] = experiment: Volume of distribution at steady state in cynomolgus monkey at 20 mg/kg, iv; type: ADME, organism-based, Macaca fascicularis; set-up: dose 20 mg/kg, route intravenous; conditions: in vivo; how it was run: as §2
Canis familiaris [20] = experiment: Volume of distribution at steady state in Beagle dog at 20 mg/kg, iv; type: ADME, organism-based, Canis lupus familiaris; set-up: dose 20 mg/kg, route intravenous; conditions: in vivo; how it was run: as §2
Cynomolgus monkey [21] = experiment: Cmax in cynomolgus monkey at 20 mg/kg, iv; type: ADME, organism-based, Macaca fascicularis; set-up: dose 20 mg/kg, route intravenous; conditions: in vivo; how it was run: as §1
Canis familiaris [22] = experiment: AUC (0 to infinity) in Beagle dog at 20 mg/kg, iv; type: ADME, organism-based, Canis lupus familiaris, Plasma; set-up: time infinity, dose 20 mg/kg, route intravenous; conditions: in vivo; how it was run: as §1
Mus musculus [23] = experiment: AUC in mouse at 100 mg/kg, po; type: ADME, organism-based, Plasma; set-up: dose 100 mg/kg, route oral; conditions: in vivo; how it was run: as §4
Canis familiaris [24] = experiment: Terminal half life in Beagle dog at 1 mg/kg, iv; type: ADME, organism-based, Canis lupus familiaris; set-up: dose 1 mg/kg, route intravenous; conditions: in vivo; how it was run: as §1
Canis familiaris [25] = experiment: Terminal half life in Beagle dog at 20 mg/kg, iv; type: ADME, organism-based, Canis lupus familiaris; set-up: dose 20 mg/kg, route intravenous; conditions: in vivo; how it was run: as §1
Rattus norvegicus [26] = experiment: Volume of distribution at steady state in Sprague-Dawley rat at 20 mg/kg, iv; type: ADME, organism-based; set-up: dose 20 mg/kg, route intravenous; conditions: in vivo; how it was run: as §2
Cynomolgus monkey [27] = experiment: AUC (0 to infinity) in cynomolgus monkey at 1 mg/kg, iv; type: ADME, organism-based, Macaca fascicularis, Plasma; set-up: time infinity, dose 1 mg/kg, route intravenous; conditions: in vivo; how it was run: as §1
Rattus norvegicus [28] = experiment: Cmax in Sprague-Dawley rat at 20 mg/kg, iv; type: ADME, organism-based; set-up: dose 20 mg/kg, route intravenous; conditions: in vivo; how it was run: as §1

SMILES: CN[C@@H](C)C(=O)N[C@H](C(=O)N1CCC[C@H]1C(=O)Nc1snnc1-c1ccccc1)C1CCCCC1.O=C(O)C(F)(F)F
- beta t1/2 (Cynomolgus monkey [1]): 26.4 min
- Cmax (Rattus norvegicus [2]): 1.1 µM
- beta t1/2 (Rattus norvegicus [3]): 50.4 min
- Vd [4]: 1 L/kg
- Activity (Mus musculus [5]): Toxic
- Cmax (Mus musculus [6]): 53.7 µM
- Vdss (Cynomolgus monkey [7]): 1.6 L/kg
- Cmax (Canis familiaris [8]): 3.8 µM
- AUC (Canis familiaris [9]): 2.1 µM·h
- AUC (Rattus norvegicus [10]): 25 µM·h
- Cmax (Cynomolgus monkey [11]): 1.46 µM
- Activity (Mus musculus [12]): >= 5%
- beta t1/2 (Rattus norvegicus [13]): 25.8 min
- Activity (MDA-MB-231): 85%
- Vdss (Rattus norvegicus [14]): 2 L/kg
- AUC (Cynomolgus monkey [15]): 19 µM·h
- AUC (Rattus norvegicus [16]): 0.51 µM·h
- beta t1/2 (Cynomolgus monkey [17]): 46.2 min
- Cmax [18]: 30 µM
- Vdss (Cynomolgus monkey [19]): 2.2 L/kg
- Vdss (Canis familiaris [20]): 1.5 L/kg
- Cmax (Cynomolgus monkey [21]): 24 µM
- AUC (Canis familiaris [22]): 36 µM·h
- AUC (Mus musculus [23]): 203.5 µM·h
- beta t1/2 (Canis familiaris [24]): 54 min
- beta t1/2 (Canis familiaris [25]): 120 min
- Vdss (Rattus norvegicus [26]): 1.7 L/kg
- AUC (Cynomolgus monkey [27]): 0.71 µM·h
- Cmax (Rattus norvegicus [28]): 31 µM
